# In ChEMBL document CHEMBL1133723, “Developing a dynamic pharmacophore model for HIV-1 integrase” (J Med Chem, 2000):
# *1 amine or outer side, *2 acyl side, *3 side chain or, on linkers, in order; H or OH if unused. Where a SMILES comes first, the peptide text is derived from it. Bridges are numbered along the chain shown (N, C = ends). [ ]: non-standard residue; d: D form. The star is where a group is joined. X1 = NC1=N[C@@H]([C@H](N[*:1])C(=O)[*:2])C[C@H](O)N1; ΔAla(Z-3-ureido) = NC(=O)N/C=C(\N)C(=O)O; pNA = O=[N+]([O-])c1ccc(N*)cc1; AMC = Cc1cc(=O)oc2cc(N*)ccc12; β3hOrn = NCCC[C@H](N)CC(=O)*; Dap = NC[C@H](N)C(=O)O; Boc = CC(C)(C)OC(=O)*; Bn = c1ccc(C*)cc1
# Columns and labels:
# [1] = target: T1, Human immunodeficiency virus type 1 integrase (Human immunodeficiency virus 1, UniProt Q7ZJM1)
# [2] = target: T1, Human immunodeficiency virus type 1 integrase; remark: listed apart in the source
# [3] = target: Human immunodeficiency virus type 1 integrase (Human immunodeficiency virus 1) (UniProt Q7ZJM1); assay: Inhibitory activity against HIV-1 integrase at 200 uM
# Outline: (§1)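 Integration reaction with HIV-1 integrase, run as in an earlier published method except for the detection step. The integration product was detected with digoxygenin-labelled oligonucleotides and an anti-digoxygenin antibody conjugated to horseradish peroxidase. Compounds were tested at 1 mM, 200 µM and 25 µM.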
# [4] = target: Human immunodeficiency virus type 1 integrase (Human immunodeficiency virus 1) (UniProt Q7ZJM1); assay: Inhibitory activity against HIV-1 integrase at 1 mM
# Outline: as §1
# [5] = target: Human immunodeficiency virus type 1 integrase (Human immunodeficiency virus 1) (UniProt Q7ZJM1); assay: Inhibition against HIV-1 integrase at 25 uM
# Outline: as §1
# [6] = target: Human immunodeficiency virus type 1 integrase (Human immunodeficiency virus 1) (UniProt Q7ZJM1); conditions: at 200 µM
# [7] = target: Human immunodeficiency virus type 1 integrase (Human immunodeficiency virus 1) (UniProt Q7ZJM1); conditions: at 1 mM
# [8] = target: Human immunodeficiency virus type 1 integrase (Human immunodeficiency virus 1) (UniProt Q7ZJM1); assay: Inhibitory activity against HIV-1 integrase at 25 uM
# Outline: as §1
Compound,IC50 [1],IC50 [2],inhibition [6],inhibition [7],further results
COc1cccc2c1C(=O)c1c(O)c3c(c(O)c1C2=O)C[C@@](O)(C(=O)CO)C[C@@H]3O[C@H]1C[C@H](N)[C@H](O)[C@H](C)O1 [DOXORUBICIN],2400 nM,900 nM,,,
CC(=O)NC1=C(O)C[C@@](O)(C(=O)O)O[C@H]1[C@@H](O)[C@H](O)CO,,,,,inhibition [3]: < 50%; inhibition [4]: < 50%
Cc1cccc2c1C(O)=C1C(=O)C3C(O)=C(C(=O)NCNC(CO)(CO)CO)C(=O)[C@@H](N(C)C)[C@@H]3C[C@@H]1C2(C)O (some centres undefined),500 nM,1100 nM,,,
O=C(NCNC(=O)NC1C(=O)NC(=O)N1CO)NC1C(=O)NC(=O)N1CO (centres undefined),,,< 50%,> 50%,inhibition [5]: < 50%
N=C(N)NCCCCNCCCNC(=N)N,,,,,inhibition [3]: < 50%; inhibition [4]: < 50%
NNC(=O)C(O)C(O)C(O)C(O)CO (centres undefined),,,< 50%,> 50%,inhibition [5]: < 50%
O=C(/C=C/c1ccc(O)c(O)c1)O[C@H]1[C@H](O)C[C@](O)(C(=O)O)C[C@H]1OC(=O)/C=C/c1ccc(O)c(O)c1 (stereo in doubt; form 1),540 nM,790 nM,,,
O=C(O[C@@H]1Cc2c(O)cc(O)cc2O[C@@H]1c1cc(O)c(O)c(O)c1)c1cc(O)c(O)c(O)c1,,,> 50%,> 50%,inhibition [5]: > 50%
O=c1c(O)c(-c2ccc(O)c(O)c2)oc2cc(O)c(O)c(O)c12 [QUERCETAGETIN],600 nM,1300 nM,,,
Cc1[nH]n(-c2cccc(NC(=O)Nc3cccc(-n4[nH]c(C)c(/N=N/c5c(O)cc(S(=O)(=O)O)c6cc([N+](=O)[O-])ccc56)c4=O)c3)c2)c(=O)c1/N=N/c1c(O)cc(S(=O)(=O)O)c2cc([N+](=O)[O-])ccc12,,,> 50%,> 50%,inhibition [5]: > 50%
O=C(/C=C\c1ccc(O)c(O)c1)OC1CC(OC(=O)/C=C\c2ccc(O)c(O)c2)(C(=O)O)CC(O)C1O (centres undefined),1080 nM,680 nM,,,
CCNC(=O)[C@H](CCCCN(N)N)NC(=O)CNC(=O)[C@H](CC(C)C)NC(=O)[C@@H](NC(=O)[C@H](O)[C@@H](O)[C@H](O)[C@H](O)CO)C(C)C,,,< 50%,< 50%,
O=C1c2ccc(O)c(O)c2C(=O)c2c(O)ccc(O)c21 [QUINALIZARIN],1000 nM,4000 nM,,,
CC(C)(C)OC(=O)N[C@@H](COCc1ccccc1)C(=O)NCC(=O)N[C@@H](CCCN=C(N)N)C(=O)Nc1ccc([N+](=O)[O-])cc1 (Boc-Ser(Bn)-Gly-Arg-pNA),,,< 50%,> 50%,inhibition [5]: < 50%
O=C(/C=C\c1ccc(O)c(O)c1)OC1C(O)CC(OC(=O)/C=C\c2ccc(O)c(O)c2)(C(=O)O)CC1O (centres undefined),7800 nM,9500 nM,,,
OC[C@@H](O)[C@@H](O[C@H]1O[C@H](CO)[C@@H](O)[C@H](O)[C@H]1O)[C@H](O)[C@@H](O)CO,,,,,inhibition [3]: < 50%; inhibition [4]: < 50%
CN[C@@H]1[C@H](OC2[C@@H](OC3[C@@H](N=C(N)N)[C@H](O)[C@@H](N=C(N)N)[C@H](O)[C@H]3O)O[C@@H](C)[C@]2(O)CO)O[C@@H](CO)[C@H](O)[C@H]1O (some centres undefined),,,,,inhibition [3]: < 50%; inhibition [4]: < 50%
C[C@@H]1O[C@@H](OC2C[C@](O)(C(=O)CO)Cc3c(O)c4c(c(O)c32)C(=O)c2c(O)cccc2C4=O)C[C@H](N)[C@@H]1O (some centres undefined),4100 nM,2300 nM,,,
O=C(NC(CO)(CO)CO)C(=O)NC(CO)(CO)CO,,,,,inhibition [3]: < 50%; inhibition [4]: < 50%
NC(N)=Nc1nc(CSCC/C(N)=N/S(N)(=O)=O)cs1,,,< 50%,< 50%,

Compound,IC50 [1],IC50 [2],inhibition [6],inhibition [7],further results
Cc1cccc2c1C(O)=C1C(=O)C3C(O)=C(C(=O)NNC4(C(=O)O)CCCC4)C(=O)[C@@H](N(C)C)[C@@H]3C[C@@H]1C2(C)O (some centres undefined),3600 nM,1200 nM,,,
OCC(CO)(CO)NCCCNC(CO)(CO)CO,,,,,inhibition [3]: < 50%; inhibition [4]: < 50%
O=P(O)(O)O[C@H]1O[C@H](CO)[C@@H](O)[C@H](O)[C@@H]1O,,,,,inhibition [3]: < 50%; inhibition [4]: < 50%
OC[C@H]1O[C@H](OC[C@H]2OC(O)[C@H](O)[C@@H](O)[C@@H]2O)[C@H](O)[C@@H](O)[C@@H]1O (some centres undefined),,,,,inhibition [3]: < 50%; inhibition [4]: < 50%
O=P(O)(O)O[C@@H]1O[C@H](CO)[C@@H](O)[C@H](O)[C@H]1O,,,,,inhibition [3]: < 50%; inhibition [4]: < 50%
NC(=O)c1ccccc1NC(=O)Nc1cc(NC(=O)Nc2ccccc2C(N)=O)c(Br)cc1Br,,,> 50%,> 50%,inhibition [5]: < 50%
O=C[C@H](O)[C@@H](O)C(O[C@@H]1O[C@H](CO)[C@H](O)[C@H](O)[C@H]1O)[C@H](O)CO (some centres undefined),,,< 50%,< 50%,
N[C@H]1[C@@H](OP(=O)(O)O)O[C@H](CO)[C@H](O)[C@@H]1O,,,,,inhibition [3]: < 50%; inhibition [4]: < 50%
O=C(CC(O)CCc1ccc(O)c(O)c1)O[C@H]1Cc2cc(O)c(O)cc2O[C@H]1c1ccc(O)c(O)c1 (some centres undefined),1000 nM,1400 nM,,,
O=c1oc2c(O)c(O)cc3c(=O)oc4c(O)c(O)cc1c4c23 [ELLAGIC ACID],,5100 nM,,,
OC[C@@H](O)[C@@H](O)[C@H](O)c1cnc([C@@H](O)[C@H](O)[C@H](O)CO)cn1,,,,,inhibition [3]: < 50%; inhibition [4]: < 50%
Cc1cccc2c1C(O)=C1C(=O)C3C(O)=C(C(=O)NCN4CCN(C(=N)N=C(N)N)CC4)C(=O)[C@@H](N(C)C)[C@@H]3C[C@@H]1C2(C)O (some centres undefined),300 nM,900 nM,,,
NC[C@@H](O)c1ccc(OC(=O)[C@H](O)[C@@H](O)C(=O)O)c(OC(=O)[C@H](O)[C@@H](O)C(=O)O)c1,,,< 50%,> 50%,inhibition [5]: < 50%
N/N=C(\S)Nc1ccc(N/C(S)=N/N)cc1,,,< 50%,> 50%,inhibition [5]: < 50%
OCCNCCNC(O)C(O)CO (centres undefined),,,< 50%,< 50%,
O=C1c2c(O)ccc(O)c2C(=O)c2c(NCCNCCO)ccc(NCCNCCO)c21 [MITOXANTRONE],8000 nM,3800 nM,,,
O=c1c(O)cccc2cc(O)c(O)c(O)c12 [PURPUROGALLIN],,2100 nM,,,
O=C(NCCCCCCNC(=O)NNc1ccccc1)NNc1ccccc1,,,< 50%,< 50%,
OC[C@H]1O[C@@H](SC2O[C@H](CO)[C@H](O)[C@H](O)[C@H]2O)[C@H](O)[C@@H](O)[C@H]1O (some centres undefined),,,< 50%,< 50%,
CCCCCCCCCCCCC/C=C/C(O)C(N)CO[C@@H]1O[C@H](CO)[C@H](O)[C@H](O)[C@H]1O (some centres undefined),,,< 50%,> 50%,inhibition [5]: < 50%

Compound,IC50 [1],IC50 [2],inhibition [6],inhibition [7],further results
"N=C(N)NCCCC(NC(N)=O)C(=O)O (single isomer, unassigned)",,,< 50%,< 50%,
Nc1nc(=O)c2c([nH]1)NCC(CNc1ccc(C(=O)N[C@@H](CCC(=O)O)C(=O)O)cc1)=N2,,,,,inhibition [8]: < 50%; inhibition [3]: > 50%; inhibition [4]: > 50%
Cc1cc(=O)oc2cc(NC(=O)[C@H](CCCN=C(N)N)NC(=O)CN)ccc12 (H-Gly-Arg-{AMC}),,,< 50%,< 50%,
O=C(/C=C\c1ccc(O)c(O)c1)OC1CC(O)(C(=O)O)CC(OC(=O)/C=C\c2ccc(O)c(O)c2)C1O (centres undefined),660 nM,640 nM,,,
CCCNC(=O)NNC(=O)c1ccccc1NC(=O)NCCC,,,< 50%,< 50%,
NCCC[C@H](N)CC(=O)N[C@H]1CNC(=O)[C@H]([C@H]2C[C@H](O)NC(N)=N2)NC(=O)/C(=C/NC(N)=O)NC(=O)[C@H](CO)NC(=O)[C@H](CO)NC1=O (β3hOrn-[Dap]SS[ΔAla(Z-3-ureido)][X1]; lactam 1-C),,,< 50%,< 50%,
Cc1cc(O)c2c(=O)c3c(O)cc(O)c4c5c(O)cc(O)c6c(=O)c7c(O)cc(C)c8c1c2c(c34)c(c78)c65 [HYPERICIN],,10000 nM,,,
CCC1C/C(=N\NC(N)=O)C(NNC(N)=O)C(C)C1 (centres undefined),,,< 50%,< 50%,
O=C(/C=C/c1ccc(O)c(O)c1)O[C@H]1[C@H](O)C[C@](O)(C(=O)O)C[C@H]1OC(=O)/C=C/c1ccc(O)c(O)c1 (stereo in doubt; form 2),460 nM,250 nM,,,
COC(=O)C1(O)C[C@H](O)[C@@H](NC(C)=O)[C@H]([C@H](O)[C@H](O)CO)O1 (some centres undefined),,,,,inhibition [3]: < 50%; inhibition [4]: < 50%
C[Si](C)(C)C,5000 nM,17000 nM,,,
COC1/C=C/OC2(C)Oc3c(C)c(O)c4c(O)c(c(C=NN5C(C)CN(Cc6ccc([N+](=O)[O-])cc6)CC5C)c(O)c4c3C2=O)NC(=O)/C(C)=C\C=C\C(C)C(O)C(C)C(O)C(C)C(OC(C)=O)C1C (centres undefined),19700 nM,20600 nM,,,
N=C(NCCCCCCNC(=N)NC(=N)Nc1ccc(Cl)cc1)NC(=N)Nc1ccc(Cl)cc1,,,,,inhibition [8]: < 50%; inhibition [3]: < 50%; inhibition [4]: > 50%
CN[C@@H]1[C@H](O[C@H]2[C@H](O[C@H]3[C@H](O)[C@@H](O)[C@H](N=C(N)N)[C@@H](O)[C@@H]3N=C(N)N)O[C@@H](C)[C@]2(O)C=O)O[C@@H](CO)[C@H](O)[C@H]1O,,,< 50%,< 50%,
O=C(CCc1ccc(O)c(O)c1)c1ccc(O)c(O)c1O,1000 nM,1700 nM,,,
N#C/C(=C\c1ccc(O)c(O)c1)C(=O)NCCCNC(=O)/C(C#N)=C/c1ccc(O)c(O)c1,3000 nM,10000 nM,,,
CC(C)C[C@@H](C=O)NC(=O)N[C@H](C(=O)N[C@@H](CCC(N)=O)C(=O)N[C@@H](C)C=O)[C@@H]1CCN=C(N)N1,,,< 50%,< 50%,
O=C(CNC(=O)NCc1ccoc1)NNC(=O)Nc1cccc(Cl)c1,,,< 50%,< 50%,
